For 16 compounds, EC50 and CC50 results are on record in ChEMBL document CHEMBL1828499, “Design and synthesis of inhibitors of noroviruses by scaffold hopping” (Bioorg Med Chem, 2011).

The subject of data set [1] is Norovirus. The data set is described as follows: Antiviral activity against Norovirus infected in human HG23 cells assessed as inhibition of viral replication after 24 hrs by qRT-PCR. Type of data set: functional. Particulars: HG23, 24 h, read-out: ED50 (the source's name). In a few lines:
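HG23 cells (harbouring NV replicon), one day old and 80–90% confluent, exposed to each compound over 0 (mock-DMSO) to 20 μM. NV genome levels measured by qRT-PCR; ED50 for genome level taken at 24 hr post-treatment.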

A short description of data set [2]: Cytotoxicity against human HG23 cells after 48 hrs. Type of data set: cell-based. Particulars: read-out: TD50. The method in brief: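 HG23 cells (Norwalk virus replicon-harboring) exposed to each compound at 0 (mock-DMSO) to 320 μM for 48 hr; viability read with a cell cytotoxicity assay kit; median toxic dose (TD50) calculated.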

Structures are written as SMILES.

As to `O=C1NCCN1Cc1cccc(Oc2ccccc2)c1`, the EC50 in data set [1] came to 8 µM. Further, the CC50 at 48 h in data set [2] amounted to 95 µM.
Regarding `CC(C)(C)OC(=O)CN1CCN(Cc2cccc(Oc3ccccc3)c2)C1=O`, in data set [1], the EC50 came out at 12 µM. Further, the CC50 at 48 h in data set [2] is 55 µM.
Consider `O=C(O)CN1CCN(Cc2cccc(Oc3ccccc3)c2)C1=O`, for which, in data set [1], the EC50 was above 20 µM.
Turning to `O=C1N(CCN2CCOCC2)CCN1Cc1cccc(Oc2ccccc2)c1`, in data set [1], the EC50 was 16 µM. Moreover, the CC50 at 48 h in data set [2] is 120 µM.
For `O=C1N(CCN2CCN(CCN3CCN(Cc4cccc(Oc5ccccc5)c4)C3=O)CC2)CCN1Cc1cccc(Oc2ccccc2)c1`, in that order: 0.5 µM and 2.5 µM.
`O=S1(=O)NCCCN1Cc1cccc(Oc2ccccc2)c1`: the EC50 in data set [1] is above 20 µM.
Still for that read-out and setting: the value for `O=C1NCCCN1Cc1cccc(Oc2ccccc2)c1` was above 20 µM; that for `CC(C)(O)c1cn(Cc2cccc(Oc3ccccc3)c2)nn1` was above 20 µM.
For `CCCCc1cn(Cc2cccc(Oc3ccccc3)c2)nn1`, in data set [1], the EC50 turned out to be 6 µM. Moreover, the CC50 at 48 h in data set [2] was found to be 40 µM.
For the compound `O=C(O)CCCc1cn(Cc2cccc(Oc3ccccc3)c2)nn1`, the EC50 in data set [1] is above 20 µM.
Regarding `C[Si](C)(C)c1cn(Cc2cccc(Oc3ccccc3)c2)nn1`, the EC50 in data set [1] was 7 µM. Further, in data set [2], the CC50 at 48 h was 30 µM.
On to `c1ccc(Oc2cccc(Cn3ccnn3)c2)cc1`, for which the EC50 in data set [1] amounted to 10 µM. The CC50 at 48 h in data set [2] is 100 µM.
With `c1ccc(Oc2cccc(Cc3nn[nH]n3)c2)cc1`, the EC50 in data set [1] is above 20 µM.
Turning to `Cn1nnc(Cc2cccc(Oc3ccccc3)c2)n1`, the EC50 in data set [1] was above 20 µM.
As for `c1ccc(Oc2cccc(Cn3ccnc3)c2)cc1`, in data set [1], the EC50 came out at 8 µM. Besides, the CC50 at 48 h in data set [2] came to 35 µM.
As to `O=C1CN(Cc2cccc(Oc3ccccc3)c2)S(=O)(=O)N1`, in data set [1], the EC50 was above 20 µM.
